Only a sample is shown.
PGC1a Ac signal: raises PGC1a acetylation signal in U2OS cells; hit rate 0.21% among 350,000; U2OS PGC1a acetylation AlphaScreen, overnight; activation, % at 15.6 µM; AID 651723;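 active = every replicate reaching activation of at least 50%, whatever the mean replicate activation; inconclusive = replicates that disagree or another doubt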;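 also: hits raise the AlphaScreen acetylation signal above neutral controls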
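Incubation: overnight compound treatment, 37 °C. System: U2OS cells transduced with flag-tagged PGC1a and GCN5 acetyltransferase. Detection: AlphaScreen lysate read. Compound: single-point compound dosing.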
Hep G6PC suppr: hepatocyte G6PC expression change via PGC-1a acetylation activation | G6PC suppression (normalized activity, % of positive control; higher = more suppression), % at 26 µM | 240 tested, under 10 active | primary mouse hepatocytes, G6PC mRNA qPCR, forskolin | AID 743463 | shares compounds with PGC1a Ac signal;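 active = dose curves showing G6PC suppression whose half-maximal dose is at most twice the top valid dose; inconclusive = flat curves with moderate negative activity, or unreliable fits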;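 also: G6PC expression relative to GAPDH housekeeping gene as delta delta Ct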
PCK1 hep suppr: hepatocyte PCK1 expression change via PGC-1a acetylation activation. shares compounds with PGC1a Ac signal. primary mouse hepatocytes, PCK1 mRNA qPCR, forskolin-stimulated. PCK1 expression decrease, unspecified at 26 µM. 230 tested, under 10 active;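 active = compounds lowering PCK1 expression whose fitted half-maximal concentration is at most twice the top tested dose; inconclusive = flat fit with moderate opposite-direction effect, or poor fit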;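 also: higher delta delta Ct means lower PCK1 expression so positive values indicate hits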
Hep PGC-1a down: PGC-1a acetylation activators affecting PGC-1a expression in hepatocytes; primary mouse hepatocytes, PGC-1a mRNA qPCR, forskolin; top dose 26 µM; AID 743467; shares compounds with PGC1a Ac signal; max activity (PGC-1a expression decrease), %; 240 tested, under 10 active;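 active = compound lowering PGC-1a expression with fitted half-maximal concentration at most twice its top tested dose; inconclusive = flat curve with moderate opposite-direction effect, or poor fit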
Large screens that a line does not name were inactive (follow-up assays come after a bar, where shown).

CC1CCOC(=O)C=CC=CC(=O)OC2CC3OC4C5OC5(C)C(O)CC4(COC(=O)C1O)C2(C)C31CO1 (stereo not given)	none
CC(O)C1C=CC=CC(=O)OC2CC3OC4C5OC5(C)C(O)CC4(COC(=O)C(O)C(C)CCO1)C2(C)C31CO1 (stereo not given)	none
O=C1NCN(c2ccccc2)C12CCN(C(c1cccc3ccccc13)c1nnnn1C1CCCCC1)CC2 (stereo not given)	PGC1a Ac signal 67.5 | Hep G6PC suppr inactive | PCK1 hep suppr inactive | Hep PGC-1a down inconclusive
CN(C)CCN=Cc1c(O)n(Cc2ccco2)c(=O)[nH]c1=O	PGC1a Ac signal 82.2
O=c1[nH]c2ccccc2n1C1CCN(C(CCc2ccccc2)c2nnnn2Cc2ccccc2)CC1 (stereo not given)	none
CCOC(=O)C1=Nc2ccccc2/C1=C\c1c(O)n(C)c(=O)n(C)c1=O	none
CC12CCC(O)CC1CCC1C2CCC2(C)C(C3=CC(=O)OC3)CCC12O (stereo not given)	none
C=C1C(=O)OC2C1CCC(C)C1(O)C=CC(=O)C21C (stereo not given)	PGC1a Ac signal 115.4
CC1CC(C)(O)CC(C(O)CC2CC(=O)NC(=O)C2)C1=O (stereo not given)	none
CC(C)(C)n1nnnc1C(CCc1ccccc1)N1CCC2(CC1)C(=O)NCN2c1ccccc1 (stereo not given)	PGC1a Ac signal 71.5
CC1=CC2OC3CC4OC(=O)C=CC=CC(C(C)O)OCC(O)C5(C)OC5C(=O)OCC2(CC1O)C4(C)C31CO1 (stereo not given)	none
Cc1cccc(C)c1-n1nnnc1C(c1cccs1)N1CCC(n2c(=O)[nH]c3ccccc32)CC1 (stereo not given)	PGC1a Ac signal inconclusive | Hep G6PC suppr inactive | PCK1 hep suppr inactive | Hep PGC-1a down inactive
O=c1[nH]c(=S)n(Cc2ccco2)c(O)c1C=NCc1cccs1	none
COc1ccc(Oc2cc(NC(=O)c3nn(C)cc3[N+](=O)[O-])cc([N+](=O)[O-])c2)cc1	none
CC1CCC/C=C/C2CC(O)CC2C(O)/C=C/C(=O)O1 (stereo not given)	none
Cc1ccc(C[n+]2c(-c3ccc(C)cc3)cc(-c3ccc(C)cc3)cc2-c2ccc(C)cc2)cc1	none
CC(=O)OC1CC2OC3C=C(C)CCC3(C)C1(C)C21CO1 (stereo not given)	none
Cc1nc2c(=O)n(C)c(=O)nc-2n(C)n1	none
Cc1ccc(OC(=O)N(C)C[C@H]2OCc3ccccc3-c3c(n(C)c4ccccc34)C(=O)N([C@H](C)CO)C[C@H]2C)cc1	PGC1a Ac signal 228.8 | Hep G6PC suppr inactive | PCK1 hep suppr inactive | Hep PGC-1a down inactive
CNc1cc(Cl)c2nonc2c1[N+](=O)[O-]	none
CC1=CC2OC3CC4OC(=O)C=CC=CC(=O)OCCC(C)C(O)C(=O)OCC2(CC1)C4(C)C31CO1 (stereo not given)	none
Cc1ccc2c(c1)CC1(CN2C)C(=O)NC(=O)N(C(C)C)C1=O (stereo not given)	PGC1a Ac signal 50.8
CC(N)C(=O)NC1C2C(=C(O)CC(O)C2O)C(=O)OC1(C)C(Cl)Cl (stereo not given)	none
COc1ccc(CC2C(=O)NC(C)C(=O)N(C)C3C(=O)N(C)C(Cc4ccc(O)c(c4)Oc4ccc(cc4)C3O)C(=O)NC(C)C(=O)NC(C)C(=O)N2C)cc1 (stereo not given)	none
COc1cccc(C(c2nnnn2C2CCCCC2)N2CCC3(CC2)C(=O)NCN3c2ccccc2)c1OC (stereo not given)	PGC1a Ac signal 71.6
CC1CCCN(CC(=O)N2CCCc3ccccc32)C1 (stereo not given)	none
CN1C(=O)/C(=C\c2ccc(N3CCCCC3)o2)C(=O)NC1=S	PGC1a Ac signal 53.9
CCC1CN2CCc3cc(OC)c(OC)cc3C2CC1CC1NCCc2c1[nH]c1ccc(O)cc21 (stereo not given)	none
CSCCC(c1nnnn1-c1c(C)cccc1C)N1CCC(n2c(=O)[nH]c3ccccc32)CC1 (stereo not given)	PGC1a Ac signal 89.2 | Hep G6PC suppr inactive | PCK1 hep suppr inactive | Hep PGC-1a down inactive
Cc1ccc(CS(=O)(=O)CCC(=O)N2CCC3(CC2)OCCO3)cc1	none
COc1ccccc1OCC(=O)Nc1ccc(Cl)cc1C(=O)c1ccccc1	PGC1a Ac signal inconclusive | Hep G6PC suppr inactive | PCK1 hep suppr inactive | Hep PGC-1a down inactive
C[C@H]1[C@@H](OS(=O)(=O)O)C[C@@H]2C[C@H]([C@@H](O)c3cc(=O)[nH]c(=O)[nH]3)NC3=NC[C@H]1N32	none
CCCCN1C(=O)NC(=O)C2(Cc3c(nc4c(C)cccn4c3=O)N3CCc4ccccc4C32)C1=O (stereo not given)	PGC1a Ac signal 67.6
CN1CCN(c2ccc([N+](=O)[O-])c3no[n+]([O-])c23)CC1	none
C[C@H]1CCC/C=C/C2C[C@H](O)CC2[C@H](O)/C=C/C(=O)O1 (stereo not given in full)	none
CC[C@H](C)[C@@H]1NC(=O)CNC(=O)c2csc(n2)[C@H](C(C)(C)O)OC(=O)C(C)(C)[C@H](CCCC(C)(Cl)Cl)OC(=O)c2csc1n2	none
CC(=O)O[C@H]1C[C@@H]2OC3C=C(C)CCC3(C)[C@@]1(C)[C@@]21CO1 (stereo not given in full)	none
C=C1C(=O)OC2CC(C)C3C=CC(=O)C3(C)C(O)C12 (stereo not given)	none
CC1CCC[C@H](O)CCCCCc2cc(O)cc(O)c2C(=O)O1 (stereo not given in full)	none
